Compound activity (PubChem BioAssay)
The list is not random: actives were taken first. Their share in the collection is about 2.1%.
CXCR6 inh: blocks human CXCR6 beta-arrestin recruitment; CHO-K1 PathHunter CXCR6 beta-arrestin, luminescence; O00574; 0.36% of 360,000 active; inhibition, % at 20 µM; in the data active means inhibition above about 34%, passing the limit was not always enough;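 further: antagonist mode with CXCL16 agonist at 10 nM final; 0% = 10 nM CXCL16 with DMSO and 100% = unstimulated wells without agonist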
HTR2A ag: agonists of mouse serotonin 5-HT2A receptor (HTR2A) | P35363 | CHO-K1 mHTR2A beta-arrestin complementation, luminescence; percent of 30 µM serotonin response | activation, % at 7.6 µM | 0.66% of 360,000 active;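 active means activation above a run cutoff, the mean activation of all tested compounds plus 3 SD, cut at about 14% in these data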;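 further: 0% = plate median of compound wells and 100% = 30 µM serotonin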
Target sequence (P35363 whole entry, looked up): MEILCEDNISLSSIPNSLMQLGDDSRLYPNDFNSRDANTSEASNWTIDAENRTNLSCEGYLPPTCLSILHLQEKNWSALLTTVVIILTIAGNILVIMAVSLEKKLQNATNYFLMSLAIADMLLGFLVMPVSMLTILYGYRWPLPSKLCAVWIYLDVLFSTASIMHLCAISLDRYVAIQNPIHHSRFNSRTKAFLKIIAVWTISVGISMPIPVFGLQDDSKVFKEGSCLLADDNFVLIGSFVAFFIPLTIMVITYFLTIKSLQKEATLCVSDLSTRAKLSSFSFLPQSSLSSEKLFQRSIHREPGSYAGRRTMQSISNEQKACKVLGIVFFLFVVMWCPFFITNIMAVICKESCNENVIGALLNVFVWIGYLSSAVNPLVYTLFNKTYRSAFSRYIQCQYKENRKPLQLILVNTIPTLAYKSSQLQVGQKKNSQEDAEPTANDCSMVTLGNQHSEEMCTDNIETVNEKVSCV
APJ antagonist: antagonists of human APJ apelin receptor | CHO-K1 APJ beta-arrestin complementation, luminescence | P35414 | 0.32% of 330,000 active | inhibition, % at 20 µM;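 active means inhibition above about 40% at 20 µM, limit read from the data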;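 further: cells challenged with 10 nM apelin-13 agonist together with compound; plate controls were apelin-13 plus DMSO wells for no effect and DMSO wells lacking apelin-13 for full effect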
EBI2 antag: EBI2 (human) antagonism | P32249 | EBI2 beta-arrestin recruitment, luminescence, 7a,25-OHC stimulated | inhibition, % at 5 µM | 0.81% of 360,000 active; in the data active means inhibition above about 38%;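 further: enzyme fragment complementation signal reports receptor beta-arrestin coupling in cells; 0% = agonist plus DMSO wells and 100% = wells without agonist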
CCR6 antag: antagonists of human CCR6 receptor; P51684; CHO-K1 CCR6 PathHunter beta-arrestin, luminescence, CCL20-stimulated; inhibition, % at 20 µM; 0.49% of 340,000 active;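 active means compounds whose inhibition of the agonist-driven luminescence signal at 20 µM reaches about 50%, limit read from the data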;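 further: cells stimulated with CCL20 at 14 nM final; plate controls were DMSO with CCL20 for no effect and DMSO without agonist for full effect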
APJ agonist: agonists of human APJ apelin receptor. 0.11% of 330,000 active. CHO-K1 APJ PathHunter beta-arrestin, luminescence; 0% DMSO wells, 100% apelin. activation, % at 20 µM. AID 2520;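 active means activation more than six SD over the plate average, tested at 20 µM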;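 further: 0% = DMSO alone and 100% = apelin-13 at 10 nM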
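Test system – PathHunter CHO-K1 APJ (AGTRL-1) beta-arrestin reporter cells · Input – 1000 cells/well · Compound – single test compound dose, 20 µM final, 1% DMSO · Times – compound stimulation 90 min at 25 °C, detection 60 min · Technique – beta-gal luminescence · Read-out basis – APJ–arrestin association signal · Control set – negative DMSO alone, positive Apelin-13 at 10 nM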
OPRM1 ag: OPRM1 agonism in mouse HTR2A counterscreen | 5.3% of 2,300 active | shares compounds with HTR2A ag | activation, % at 9.3 µM | U2OS OPRM1 beta-arrestin PathHunter, luminescence; DMSO 0%, DAMGO 9.3 µM 100%;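 active means mean activation above the mean of DMSO-only wells plus 3 SD, cut at about 0.5% in these data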
HTR2A ag conf: mouse HTR2A agonism confirmed; 19% of 2,300 active; CHO-K1 PathHunter beta-arrestin recruitment, luminescence; DMSO 0%, 30 µM serotonin 100%; activation, % at 7.6 µM; AID 624381; shares compounds with HTR2A ag;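 active means mean activation across triplicates above the hit threshold derived in the original primary screen, cut at about 15% in these data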
* marks the source's active call; other numbers are inactive results; . = no result shown.

SMILES	CXCR6 inh	HTR2A ag	APJ antagonist	EBI2 antag	CCR6 antag	APJ agonist	OPRM1 ag	HTR2A ag conf
O=Cc1ccc(OC(=O)c2cccnc2)cc1	10	15*	12	-7	3	-7	-1	-6
CCN(CC(=O)NCc1ccc(F)cc1)C(=O)C1CC1C (stereo unspecified)	10	4	-6	-5	-12	1	.	.
COc1cccc(CNS(=O)(=O)c2cc3c4c(c2)CCN4C(=O)CC3)c1	-6	18*	-56	4	-5	0	-1	-3
CC(=O)c1ccc(NC(=O)CN2CCC(NC(=O)c3ccccc3C)CC2)cc1	-5	23*	.	-14	.	.	0	2
CCCCn1nnnc1C(c1cc2ccccc2o1)N1CCCC1 (stereo unspecified)	3	-5	.	-10	.	.	.	.
CN(C(=O)CN1C(=O)NC2(CCc3ccccc32)C1=O)C1CCS(=O)(=O)C1 (stereo unspecified)	-1	18*	2	-1	4	3	-1	-2
Cc1ccccc1CN1CCN(C(=O)c2ccco2)CC1	-7	25*	5	-9	-2	-3	0	85*
COc1ccc(CCc2nnc(CCC(=O)N(C)Cc3ccnc4ccccc34)o2)cc1	-8	6	8	-3	10	1	.	.
CCc1ccc2c(c1)C(=O)C(=O)N2CCS(=O)(=O)c1ccccc1	9	21*	16	-18	19	-6	-1	2
COc1ccccc1N(C)S(=O)(=O)c1ccc(C(=O)N(C)Cc2ccc(OC(F)F)cc2)cc1	-16	1	-26	5	9	11	.	.
C=C(C)c1cccc(C(C)(C)NC(=O)Nc2ccc(C)cn2)c1	-2	15*	-5	3	14	-7	0	32*
CC(C)(C)OC(=O)NCCCCCNC(=O)c1nc[nH]c1C(=O)NCC(=O)OCc1ccccc1	-8	12	-6	-29	-1	4	.	.
O=C1Nc2ccccc2-n2nnnc2C1N1CCN(C(=O)c2ccco2)CC1 (stereo unspecified)	.	20*	.	-2	.	.	-1	-5
CCOC(=O)C(NC(=O)C1C(C)N1S(=O)(=O)c1ccc(C)cc1)C(=O)OCC (stereo unspecified)	3	16*	-6	-8	8	8	-1	-3
CN(Cc1nc(Cc2ccccc2F)no1)[C@@H]1CS(=O)(=O)C[C@H]1O	-9	8	-8	-4	6	-1	.	.
O=C(O)c1ccccc1Nc1cccc(C(F)(F)F)c1	-1	-1	6	0	-1	-2	.	.
COC(=O)c1cc(=O)n(-c2ccc(F)cc2)c(=Nc2ccc(F)cc2)s1	14	5	12	16	21	-1	.	.
O=C(CSc1ccc(Cl)cc1)NCc1ccco1	-6	-6	-8	0	21	-4	.	.
CN(C)S(=O)(=O)c1ccc(Cl)c(C(=O)OCC(=O)NC(=O)c2cccn2C)c1	4	6	-5	-27	3	1	.	.
CCCC(=O)N1CCCC1(C)C(=O)NCc1ccc(SC)cc1 (stereo unspecified)	2	-3	.	-11	.	.	.	.
O=C(NC1CCS(=O)(=O)C1)C1CCCC1 (stereo unspecified)	-11	7	7	1	3	0	.	.
CC1(C(=O)OCC(=O)Nc2cc(S(=O)(=O)N3CCOCC3)ccc2Cl)CC1(Cl)Cl (stereo unspecified)	-1	-1	.	-1	7	.	.	.
COc1ccc(C2/C=C\CN(C(=O)C3CCCC3)CC(=O)N2Cc2ccc(F)cc2)cc1 (stereo unspecified)	5	24*	5	3	14	7	-1	62*
N/C(=N\OC(=O)c1ccncc1)c1cccc([N+](=O)[O-])c1	-27	-1	-55	3	-19	6	.	.
O=c1[nH]cc(N2CCCCCC2)c(=O)[nH]1	-6	4	11	1	1	0	.	.
SMILES	CXCR6 inh	HTR2A ag	APJ antagonist	EBI2 antag	CCR6 antag	APJ agonist	OPRM1 ag	HTR2A ag conf
CCCN1C(=O)/C(=C/c2ccc(N3CCCC3)c(C)c2)NC1=S	13	17*	24	35	31	6	0	9
CCO[C@H]1OC(C(=O)O)=C[C@@H](c2ccccc2)[C@@H]1CCCO	6	15*	-23	-4	5	6	0	-1
Cc1ccccc1NC(=S)NC(=O)c1cncc(Br)c1	25	-1	24	-16	50	-6	.	.
CCS(=O)(=O)N1Cc2ccccc2CC1C(=O)Nc1ccc(F)c(F)c1 (stereo unspecified)	2	3	0	5	-1	-1	.	.
CC(C)c1cccc(-c2csc(C(C)(O)c3ccncc3)n2)c1 (stereo unspecified)	-13	0	.	9	.	.	.	.
CC1(C(=O)NS(=O)(=O)Cc2cccc(Cl)c2)CCN1C(=O)Cc1ccc(-c2ccccc2)cc1 (stereo unspecified)	0	11	.	-8	.	.	.	.
O=C(C1CCC(CNS(=O)(=O)c2ccccc2)CC1)N1CCOCC1 (stereo unspecified)	-6	2	-6	-18	8	-3	.	.
O=C(NC1CCCC1)C(c1ccncc1)N(C(=O)c1ccco1)c1ccc(F)c(Cl)c1 (stereo unspecified)	11	-1	-21	6	-4	-2	.	.
Cn1nc(C(F)(F)F)c(-c2ccc(Br)cc2)c1NC(=O)CSCC(=O)O	-9	-1	7	-5	2	3	.	.
CCC(=O)N(C)C[C@@H]1Oc2ncc(Br)cc2C(=O)N([C@H](C)CO)C[C@H]1C	-3	-4	.	2	.	.	.	.
COc1ccc(CN2CCN(C(=O)c3ccco3)CC2)c(OC)c1OC	0	29*	-5	-7	-2	-1	-1	78*
CC(=O)C1=C(C)NC(=O)NC1c1ccc(Cl)cc1 (stereo unspecified)	0	17*	2	-2	-1	-3	-1	-3
COCCNc1nc(-c2cc(-c3ccc(Cl)cc3)on2)cc(C(C)C)n1	-4	16*	-13	10	3	-2	-1	-3
CCCCC(c1nnnn1CC1CCCO1)N1CCN(c2nc3ccccc3s2)CC1 (stereo unspecified)	8	16*	.	17	-16	.	-1	9
CSc1nc(/C=C2\C=Nc3ccccc32)c(O)n1C	7	-2	12	5	30	-3	.	.
CC1(C)NC(=S)NC1=S	0	17*	.	13	2	.	-1	-2
CCOc1ccc(C(=O)Nc2c3c(nn2-c2cccc(C)c2C)CS(=O)C3)cc1 (stereo unspecified)	2	17*	1	1	8	-2	0	2
